Results as given in ChEMBL document CHEMBL1152519, “Synthesis, structural activity-relationships, and biological evaluation of novel amide-based allosteric binding site antagonists in NR1A/NR2B N-methyl-D-aspartate receptors” (Bioorg Med Chem, 2009).

Legend:
[1] = biological target: Glutamate NMDA receptor; Grin1/Grin2b (Rattus norvegicus) (UniProt P35439+Q00960); assay: Antagonist activity at rat recombinant NR1/NR2B receptor expressed in Xenopus laevis oocytes assessed as inhibition of glutamate/glycine-induced current at 3 uM by two electrode voltage clamp method relative to control; assay type: functional, cell-based; conditions: Oocyte
Outline: (§1)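 Xenopus oocytes injected with NR1-1a (3–5 ng) plus NR2A, 2B, 2C or 2D cRNA (7–10 ng), kept at 15 °C. Voltage clamp at −40 mV. Responses to 50 μM glutamate + 30 μM glycine with 3 μM compound, as % of response without compound. NR2A oocytes pre-loaded with 50 μM BAPTA-AM. Mean ± SEM, 4–10 oocytes; paired t-test.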

[2] = biological target: Glutamate receptor ionotropic, kainate 2 (Rattus norvegicus) (UniProt P42260); assay: Antagonist activity at rat recombinant GluR6 expressed in Xenopus laevis oocytes assessed as inhibition of concanavalin A/glutamate-induced current at 3 uM by two electrode voltage clamp method relative to control; assay type: functional, cell-based; conditions: Oocyte
Chain of Glutamate receptor ionotropic, kainate 2 (Rattus norvegicus) (P42260 whole entry): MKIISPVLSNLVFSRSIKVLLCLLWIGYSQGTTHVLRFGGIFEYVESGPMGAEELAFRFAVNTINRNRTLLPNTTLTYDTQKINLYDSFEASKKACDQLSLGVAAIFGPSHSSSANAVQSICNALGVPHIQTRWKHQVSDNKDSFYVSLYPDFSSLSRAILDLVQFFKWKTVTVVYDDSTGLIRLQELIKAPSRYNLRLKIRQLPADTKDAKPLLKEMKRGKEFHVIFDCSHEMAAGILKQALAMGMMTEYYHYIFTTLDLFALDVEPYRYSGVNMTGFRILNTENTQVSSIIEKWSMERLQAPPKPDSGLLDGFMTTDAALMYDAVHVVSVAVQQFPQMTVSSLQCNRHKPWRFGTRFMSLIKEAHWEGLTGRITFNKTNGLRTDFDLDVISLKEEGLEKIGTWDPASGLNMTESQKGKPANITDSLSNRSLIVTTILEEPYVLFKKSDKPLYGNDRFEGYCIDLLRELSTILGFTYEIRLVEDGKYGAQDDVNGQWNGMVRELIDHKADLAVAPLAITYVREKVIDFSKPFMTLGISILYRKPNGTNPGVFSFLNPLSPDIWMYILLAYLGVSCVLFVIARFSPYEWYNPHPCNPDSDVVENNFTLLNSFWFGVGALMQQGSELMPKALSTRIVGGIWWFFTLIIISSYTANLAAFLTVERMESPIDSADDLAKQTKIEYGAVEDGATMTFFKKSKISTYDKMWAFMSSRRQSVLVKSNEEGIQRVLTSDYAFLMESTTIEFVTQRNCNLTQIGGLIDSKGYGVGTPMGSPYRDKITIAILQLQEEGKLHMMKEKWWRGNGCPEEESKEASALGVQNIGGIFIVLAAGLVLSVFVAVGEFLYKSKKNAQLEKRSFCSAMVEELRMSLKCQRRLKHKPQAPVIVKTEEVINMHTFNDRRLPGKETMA
Outline: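 Oocytes expressing homomeric GluR6 (5–10 ng cRNA) pretreated 5 min with 10 μM concanavalin-A. Currents evoked by 100 μM glutamate at −40 mV, with or without 3 μM compound, and given as percent of control. Mean ± SEM of 4–10 oocytes; paired t-test.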

[3] = biological target: Adrenergic receptor alpha-1 (Rattus norvegicus) (UniProt P15823+P23944+P43140); assay: Displacement of [3H]prazosin from alpha1 adrenergic receptor in Wistar rat brain membrane at 3 uM; assay type: cell membranes
Outline: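 Wistar rat brain membranes. Percent displacement of 0.25 nM [3H]prazosin by 3 μM compound, run in duplicate.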

[4] = biological target: Glutamate NMDA receptor; Grin1/Grin2a (Rattus norvegicus) (UniProt P35439+Q00959); assay: Antagonist activity at rat recombinant NR1/NR2A receptor expressed in Xenopus laevis oocytes assessed as inhibition of glutamate/glycine-induced current at 3 uM by two electrode voltage clamp method relative to control; assay type: functional, cell-based; conditions: Oocyte; outline: as §1
[5] = biological target: Glutamate NMDA receptor; GRIN1/GRIN2B (Homo sapiens, UniProt Q05586+Q13224); assay: Antagonist activity at human recombinant NR1/NR2B receptor expressed in frog oocytes assessed as inhibition of glutamate/glycine-induced current by two electrode voltage clamp method; assay type: functional, cell-based, Oocyte
Outline: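 Human NR1/NR2B cRNA injected into Xenopus oocytes. Two-electrode voltage clamp at −40 mV, 23 °C, 2–7 d after injection. Glutamate/glycine (50–100 μM/30 μM) applied, then with 5–8 compound concentrations. Bath contains 10 μM EDTA; leak-corrected.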

[6] = biological target: Ionotropic glutamate receptor NMDA 1/2D (Rattus norvegicus) (UniProt P35439+Q62645); assay: Antagonist activity at rat recombinant NR1/NR2D receptor expressed in Xenopus laevis oocytes assessed as inhibition of glutamate/glycine-induced current at 3 uM by two electrode voltage clamp method relative to control; assay type: functional, cell-based; conditions: Oocyte; outline: as §1
MDCK [7] = assay: Efflux ratio of permeability from basolateral to apical over apical to basolateral side in MDR1-expressing MDCK cells at 5 uM after 2 hrs by LC-MS/MS analysis; assay type: ADME, cell-based, Canis lupus familiaris; conditions: dog
MDCK [8] = assay: Apparent permeability from apical to basolateral side of MDR1-expressing MDCK cells at 5 uM after 2 hrs by LC-MS/MS analysis; assay type: ADME, cell-based, Canis lupus familiaris; conditions: dog
Outline: (§2)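 MDR1-MDCK monolayers grown 7–11 days on Transwells. Compound at 5 μM in HBSS pH 7.4 (final DMSO ≤1%) added apically (A–B) or basally (B–A). Incubated 2 h at 37 °C; both compartments quantified by LC–MS/MS against a >4-point calibration. Papp given in ×10−6 cm/s; efflux ratio = B–A/A–B. Duplicates.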

hERG (KCNH2) [9] = biological target: T1, hERG (KCNH2) (Homo sapiens, UniProt Q12809); assay: Displacement of [3H]astemizole from human recombinant ERG expressed in HEK293 cells at 10 uM; assay type: cell-based; conditions: HEK293 cells expressing human recombinant ERG, probe [3H]astemizole, read-out: Activity
T1 sequence (Q12809 whole entry): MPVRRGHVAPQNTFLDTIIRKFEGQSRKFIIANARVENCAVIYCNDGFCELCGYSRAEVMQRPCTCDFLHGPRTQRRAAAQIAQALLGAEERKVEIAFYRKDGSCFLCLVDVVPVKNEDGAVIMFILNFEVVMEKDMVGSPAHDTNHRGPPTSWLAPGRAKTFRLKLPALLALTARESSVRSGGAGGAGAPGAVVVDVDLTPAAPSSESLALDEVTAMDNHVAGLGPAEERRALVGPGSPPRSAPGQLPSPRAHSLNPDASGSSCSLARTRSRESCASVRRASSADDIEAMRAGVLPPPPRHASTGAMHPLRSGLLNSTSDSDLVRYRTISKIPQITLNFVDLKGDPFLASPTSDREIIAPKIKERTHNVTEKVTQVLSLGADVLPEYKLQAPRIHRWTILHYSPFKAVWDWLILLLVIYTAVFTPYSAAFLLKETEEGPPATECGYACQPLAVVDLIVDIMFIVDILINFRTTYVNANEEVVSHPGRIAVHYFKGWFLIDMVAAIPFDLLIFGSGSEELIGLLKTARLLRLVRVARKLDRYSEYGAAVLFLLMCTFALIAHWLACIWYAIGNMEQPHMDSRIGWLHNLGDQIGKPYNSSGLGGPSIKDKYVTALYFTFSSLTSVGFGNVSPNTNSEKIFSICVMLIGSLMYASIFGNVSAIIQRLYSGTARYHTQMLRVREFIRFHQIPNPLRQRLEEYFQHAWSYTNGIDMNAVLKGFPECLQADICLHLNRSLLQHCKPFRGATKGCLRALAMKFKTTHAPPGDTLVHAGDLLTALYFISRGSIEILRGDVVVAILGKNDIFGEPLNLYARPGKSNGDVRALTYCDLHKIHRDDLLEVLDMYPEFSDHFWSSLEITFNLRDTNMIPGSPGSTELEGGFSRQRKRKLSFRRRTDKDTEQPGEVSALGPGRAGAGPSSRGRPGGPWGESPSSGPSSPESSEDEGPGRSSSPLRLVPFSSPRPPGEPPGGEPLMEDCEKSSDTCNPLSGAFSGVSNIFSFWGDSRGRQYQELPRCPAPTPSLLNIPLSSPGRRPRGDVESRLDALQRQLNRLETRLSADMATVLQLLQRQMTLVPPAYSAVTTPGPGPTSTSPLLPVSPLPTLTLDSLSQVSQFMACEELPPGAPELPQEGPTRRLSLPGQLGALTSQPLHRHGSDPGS

[10] = biological target: Glutamate NMDA receptor; Grin1/Grin2c (Rattus norvegicus) (UniProt P35439+Q00961); assay: Antagonist activity at rat recombinant NR1/NR2C receptor expressed in Xenopus laevis oocytes assessed as inhibition of glutamate/glycine-induced current at 3 uM by two electrode voltage clamp method relative to control; assay type: functional, cell-based; conditions: Oocyte; outline: as §1
[11] = biological target: Glutamate receptor ionotropic, NMDA 2B (Rattus norvegicus, UniProt Q00960); assay: Displacement of [3H]ifenprodil form NR2B receptor in Wistar rat cerebral cortex membrane; assay type: tissue-based
MDCK [12] = assay: Apparent permeability from basolateral to apical side of MDR1-expressing MDCK cells at 5 uM after 2 hrs by LC-MS/MS analysis; assay type: ADME, cell-based, Canis lupus familiaris; conditions: dog; outline: as §2
[13] = biological target: Glutamate receptor 1 (Rattus norvegicus) (UniProt P19490); assay: Antagonist activity at rat recombinant GluR1 expressed in Xenopus laevis oocytes assessed as inhibition of glutamate-induced current at 3 uM by two electrode voltage clamp method relative to control; assay type: functional, cell-based; conditions: Oocyte
Chain of Glutamate receptor 1 (Rattus norvegicus) (P19490 whole entry): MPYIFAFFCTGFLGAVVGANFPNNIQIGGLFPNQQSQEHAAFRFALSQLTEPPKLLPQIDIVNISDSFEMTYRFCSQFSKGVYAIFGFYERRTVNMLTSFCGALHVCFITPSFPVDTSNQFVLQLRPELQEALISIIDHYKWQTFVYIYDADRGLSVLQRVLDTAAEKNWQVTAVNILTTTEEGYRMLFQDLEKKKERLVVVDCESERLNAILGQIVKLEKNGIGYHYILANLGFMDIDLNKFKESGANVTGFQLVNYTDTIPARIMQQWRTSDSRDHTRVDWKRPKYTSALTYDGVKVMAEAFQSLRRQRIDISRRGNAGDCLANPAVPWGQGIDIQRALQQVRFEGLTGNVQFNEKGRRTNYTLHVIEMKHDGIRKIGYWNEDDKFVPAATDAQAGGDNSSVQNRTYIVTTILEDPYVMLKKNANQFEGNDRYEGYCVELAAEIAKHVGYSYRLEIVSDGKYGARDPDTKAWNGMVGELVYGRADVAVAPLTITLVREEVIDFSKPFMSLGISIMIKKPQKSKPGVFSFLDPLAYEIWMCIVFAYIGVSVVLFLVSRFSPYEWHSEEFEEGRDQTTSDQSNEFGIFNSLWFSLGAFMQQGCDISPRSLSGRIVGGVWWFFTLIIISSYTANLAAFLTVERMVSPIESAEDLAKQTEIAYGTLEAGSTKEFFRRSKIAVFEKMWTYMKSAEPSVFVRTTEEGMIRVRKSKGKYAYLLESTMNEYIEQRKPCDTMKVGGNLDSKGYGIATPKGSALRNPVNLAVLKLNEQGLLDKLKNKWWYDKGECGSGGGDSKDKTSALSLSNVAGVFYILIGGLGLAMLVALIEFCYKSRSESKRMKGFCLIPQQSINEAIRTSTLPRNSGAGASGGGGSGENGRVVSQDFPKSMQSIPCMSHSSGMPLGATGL
Outline: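 GluR1 homomers expressed from 5–10 ng cRNA in Xenopus oocytes. Clamped at −40 mV. Currents evoked by 100 μM glutamate with 3 μM compound, expressed as % of control without compound. Mean ± SEM, 4–10 oocytes; paired t-test.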

[14] = Selectivity ratio of IC50 for mouse NR1/NR2B receptor D101A mutant to IC50 for wild type rat NR1/NR2B receptor
[15] = biological target: Voltage-gated inwardly rectifying potassium channel KCNH2 (Homo sapiens, UniProt Q12809); assay: Displacement of [3H]astemizole from human recombinant ERG expressed in HEK293 cells; assay type: cell-based
Chain of Voltage-gated inwardly rectifying potassium channel KCNH2 (Q12809 whole entry): as the sequence (Q12809 whole entry) above

hERG (KCNH2) [16] = biological target: T1, hERG (KCNH2); assay: Displacement of [3H]astemizole from human recombinant ERG expressed in HEK293 cells at 3 uM; assay type: cell-based; conditions: HEK293 cells expressing human recombinant ERG, probe [3H]astemizole, read-out: Activity
Outline: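 Membranes from HEK293 cells expressing human hERG. Ligand 1.5 nM [3H]-astemizole; displacement at a single test-compound concentration, run in duplicate.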

SMILES	% response [1] [%]	% response [2] [%]	Activity [3] [%]	% response [4] [%]	IC50 [5] [nM]	% response [6] [%]	Ratio (MDCK [7])	Papp (MDCK [8]) [×10⁻⁶ cm/s]	% response [10] [%]	Ki [11] [nM]	Papp (MDCK [12]) [×10⁻⁶ cm/s]	% response [13] [%]	Ratio IC50 [14]	inhibition at 10 µM (hERG (KCNH2) [9]) [%]	Ki [15] [nM]	inhibition at 3 µM (hERG (KCNH2) [16]) [%]
CS(=O)(=O)Nc1ccc(CCC(=O)NCCNc2ccc(Cl)c(Cl)c2)cc1	14	98	1	99	65	84	–	–	–	–	–	–	–	–	–	–
CS(=O)(=O)Nc1ccc(OCCN2CCN(c3ccc(Cl)c(Cl)c3)C2=O)cc1	20	103	23	105	730	98	3.1	12.9	98	300	40.2	98	–	71	–	–
CS(=O)(=O)Nc1ccc(CCC(=O)NNC(=S)Nc2ccc(Cl)c(Cl)c2)cc1	12	96	–	104	270	92	–	–	94	–	–	100	–	13	–	–
CS(=O)(=O)Nc1ccc(CCC(=O)NNC(=O)c2ccc(Cl)c(Cl)c2)cc1	21	97	–	102	521	96	–	–	97	–	–	100	–	–	–	–
CS(=O)(=O)Nc1ccc(CCC(=O)NCCCNc2ccc(Cl)c(Cl)c2)cc1	12	98	19	96	750	96	–	–	90	–	–	100	–	83	–	–
CS(=O)(=O)Nc1ccc(CCC(=O)NNC(=O)Nc2ccc(Cl)c(Cl)c2)cc1	6	99	5	101	28	91	–	–	96	–	–	100	51	3	–	–
CS(=O)(=O)Nc1ccc(OCC(=O)N2CCN(c3ccc(Cl)c(Cl)c3)CC2)cc1	18	101	90	89	166	106	–	4.76	94	817	42.4	101	–	93	–	–
CS(=O)(=O)Nc1ccc(CCCN2CCN(c3ccc(Cl)c(Cl)c3)C2=O)cc1	17	99	–	96	637	91	–	–	97	–	–	100	–	81	–	–
CS(=O)(=O)Nc1ccc(CCC(=O)NC/C=C/c2ccc(Cl)c(Cl)c2)cc1	18	100	16	99	50	88	–	–	95	–	–	104	–	–	3000	47
CS(=O)(=O)Nc1ccc(CCC(=O)N2CCN(c3ccc(Cl)c(Cl)c3)CC2)cc1	48	101	–	103	3600	97	–	–	100	–	–	104	–	–	–	–
CS(=O)(=O)Nc1ccc(CCC(=O)NNCCc2ccc(Cl)c(Cl)c2)cc1	44	98	–	106	4810	95	–	–	97	–	–	100	–	–	–	–
CS(=O)(=O)Nc1ccc(CCC(=O)NN2C(=O)c3cc(Cl)c(Cl)cc3C2=O)cc1	90	100	–	101	41800	93	–	–	102	–	–	98	–	–	–	–
CS(=O)(=O)Nc1ccc(OCCNCCNc2ccc(Cl)c(Cl)c2)cc1	17	98	49	91	39	100	–	–	100	–	–	101	–	97	300	–
CS(=O)(=O)Nc1ccc(CCCNCCNc2ccc(Cl)c(Cl)c2)cc1	21	99	52	89	19	91	–	–	104	–	–	102	–	> 98	14	–

The next lines start with results.

% response [1] [%]	% response [2] [%]	Activity [3] [%]	% response [4] [%]	IC50 [5] [nM]	% response [6] [%]	Ratio (MDCK [7])	Papp (MDCK [8]) [×10⁻⁶ cm/s]	% response [10] [%]	Ki [11] [nM]	Papp (MDCK [12]) [×10⁻⁶ cm/s]	% response [13] [%]	Ratio IC50 [14]	SMILES	inhibition at 10 µM (hERG (KCNH2) [9]) [%]	Ki [15] [nM]	inhibition at 3 µM (hERG (KCNH2) [16]) [%]
15	102	–	99	64	79	–	–	96	–	–	100	–	CS(=O)(=O)Nc1ccc(OCC(=O)NCCCc2ccc(Cl)c(Cl)c2)cc1	< 1	–	–
62	100	–	99	1860	89	–	–	102	–	–	102	–	CS(=O)(=O)Nc1ccc(CCCC(=O)NCCc2ccc(Cl)c(Cl)c2)cc1	–	–	–
21	100	11	97	380	92	–	–	96	–	–	100	–	CS(=O)(=O)Nc1ccc(OCC(=O)NCCOc2ccc(Cl)c(Cl)c2)cc1	42	–	–
14	94	22	100	72	97	–	–	95	–	–	101	–	CS(=O)(=O)Nc1ccc(OCC(=O)NC/C=C/c2ccc(Cl)c(Cl)c2)cc1	74	–	–
12	90	–	106	193	100	–	–	97	–	–	103	–	CS(=O)(=O)Nc1ccc(OCC(=O)NCCCNc2ccc(Cl)c(Cl)c2)cc1	–	–	–
21	94	5	96	362	96	–	–	95	–	–	101	–	CS(=O)(=O)Nc1ccc(OCC(=O)NCCSc2ccc(Cl)c(Cl)c2)cc1	75	–	–
21	98	21	108	1110	95	–	–	94	–	–	97	–	CS(=O)(=O)Nc1ccc(OCCNCC(=O)Nc2ccc(Cl)c(Cl)c2)cc1	67	–	–
